ChEMBL document CHEMBL1144402, “Effect of a 6-cyano substituent in 14-oxygenated N-methylmorphinans on opioid receptor binding and antinociceptive potency” (J Med Chem, 2005)

Assays:
Mus musculus [1] = assay: In vivo analgesic effect of the compound (sc) assessed as antinociceptive potency by hot plate test in mice; assay type: functional
Method in brief: (§1)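 Male ICR mice of 20–30 g, each animal tested only once. Drug given subcutaneously at a minimum of three doses, 6–10 mice per dose. Hot-plate, tail-flick and p-phenylquinone writhing tests were run as modified procedures. Potency is given as the 50% effective dose with 95% confidence limits.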

Mus musculus [2] = assay: In vivo analgesic effect of the compound (sc) assessed as antinociceptive potency by p-phenylquinone writhing test in mice; assay type: functional; method in brief: as §1
Mus musculus [3] = assay: In vivo analgesic effect of the compound (sc) assessed as antinociceptive potency by tail flick test in mice; assay type: functional; method in brief: as §1
Mu-type opioid receptor = Mu-type opioid receptor (Rattus norvegicus, UniProt P33535); assay: Displacement of [3H][DAMGO] from mu opioid receptor of rat brain membranes; assay type: cell membranes, Membrane
Method in brief: (§2)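 Competitive binding on rat brain membrane preparations with the tritiated radioligand named for each receptor (μ, [3H]DAMGO; δ, [3H][Ile5,6]deltorphin II; κ, [3H]U69,593). Affinity is reported as inhibition constant (Ki).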

[4] = target: Delta-type opioid receptor (Rattus norvegicus, UniProt P33533); assay: Displacement of [3H]Ile5,6]-deltorphin II from delta opioid receptor of rat brain membranes; assay type: cell membranes, Membrane; method in brief: as §2
[5] = target: Kappa-type opioid receptor (Rattus norvegicus, UniProt P34975); assay: Displacement of[3H]U69,593 from kappa opioid receptor of rat brain membranes; method in brief: as §2
Mus musculus [6] = assay: In vivo analgesic effect (sc) assessed as antinociceptive potency by tail flick test in mice; assay type: functional; method in brief: as §1
Mus musculus [7] = assay: In vivo analgesic effect (sc) assessed as antinociceptive potency by p-phenylquinone writhing test in mice; assay type: functional; method in brief: as §1
Mus musculus [8] = assay: In vivo analgesic effect (sc) assessed as antinociceptive potency by hot plate test in mice; assay type: functional; method in brief: as §1

Chain of Delta-type opioid receptor (P33533 whole entry): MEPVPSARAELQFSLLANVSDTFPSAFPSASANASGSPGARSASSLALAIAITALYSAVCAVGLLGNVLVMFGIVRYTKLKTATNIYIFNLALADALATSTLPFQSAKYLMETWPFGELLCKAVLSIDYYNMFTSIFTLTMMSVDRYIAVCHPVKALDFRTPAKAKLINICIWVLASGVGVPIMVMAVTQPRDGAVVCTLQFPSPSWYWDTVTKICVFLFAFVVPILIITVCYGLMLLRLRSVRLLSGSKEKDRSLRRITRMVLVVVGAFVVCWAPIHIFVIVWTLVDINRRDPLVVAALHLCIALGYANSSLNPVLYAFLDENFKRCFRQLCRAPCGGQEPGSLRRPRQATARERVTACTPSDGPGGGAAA
Chain of Kappa-type opioid receptor (P34975 whole entry): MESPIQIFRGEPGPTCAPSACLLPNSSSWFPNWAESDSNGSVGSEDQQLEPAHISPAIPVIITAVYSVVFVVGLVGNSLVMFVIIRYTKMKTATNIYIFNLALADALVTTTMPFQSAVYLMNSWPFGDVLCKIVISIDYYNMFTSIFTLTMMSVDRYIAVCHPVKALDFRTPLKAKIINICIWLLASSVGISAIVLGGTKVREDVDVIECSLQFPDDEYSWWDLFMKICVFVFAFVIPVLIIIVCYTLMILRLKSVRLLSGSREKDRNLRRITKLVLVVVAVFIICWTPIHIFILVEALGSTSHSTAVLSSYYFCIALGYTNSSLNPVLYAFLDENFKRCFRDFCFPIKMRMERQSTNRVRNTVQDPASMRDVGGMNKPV
Chain of Mu-type opioid receptor (P33535 whole entry): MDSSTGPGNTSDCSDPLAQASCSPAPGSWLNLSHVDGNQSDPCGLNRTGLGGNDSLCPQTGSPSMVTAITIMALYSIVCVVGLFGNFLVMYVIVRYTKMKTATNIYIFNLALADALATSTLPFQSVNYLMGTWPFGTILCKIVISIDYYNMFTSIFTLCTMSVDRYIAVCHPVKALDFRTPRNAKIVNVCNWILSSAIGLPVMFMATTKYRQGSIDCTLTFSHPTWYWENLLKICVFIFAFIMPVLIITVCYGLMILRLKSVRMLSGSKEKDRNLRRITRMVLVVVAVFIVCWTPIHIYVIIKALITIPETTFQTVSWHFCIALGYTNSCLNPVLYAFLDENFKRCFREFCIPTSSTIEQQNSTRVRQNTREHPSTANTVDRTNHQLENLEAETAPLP

Row | SMILES | ED50 (Mus musculus [1]) | ED50 (Mus musculus [2]) | ED50 (Mus musculus [3]) | Ki (Mu-type opioid receptor) | Ki [4] | Ki [5] | ED50 (Mus musculus [6]) | ED50 (Mus musculus [7]) | ED50 (Mus musculus [8])
1 | COc1ccc2c(c1O)[C@@]13C=C(C#N)CC[C@@]1(OC)[C@@H](C2)N(C)CC3 | 0.25 mg/kg | 0.11 mg/kg | 0.21 mg/kg | 5.38 nM | 197 nM | 378 nM |  |  | 
2 | COc1ccc2c(c1O)[C@]13CCN(C)[C@H](C2)[C@]1(OC)CCC(=O)C3 | 0.29 mg/kg |  |  | 4.65 nM | 180 nM | 592 nM |  |  | 
3 | COc1ccc2c(c1OC)[C@]13CCN(C)[C@H](C2)[C@]1(O)CCC(=O)C3 | 0.14 mg/kg |  |  | 3.88 nM | 91.6 nM | 693 nM |  |  | 
4 | COc1ccc2c(c1OC)[C@@]13C=C(C#N)CC[C@@]1(O)[C@@H](C2)N(C)CC3 | 0.15 mg/kg | 0.026 mg/kg | 0.018 mg/kg | 2.44 nM | 107 nM | 364 nM |  |  | 
5 | COc1ccc2c3c1O[C@H]1C(=O)CC[C@@]4(O)[C@@H](C2)N(C)CC[C@]314 [OXYCODONE] |  |  |  |  |  |  | 0.94 mg/kg | 0.38 mg/kg | 1.37 mg/kg
6 | COc1ccc2c(c1O)[C@@]13C=C(C#N)CC[C@@]1(O)[C@@H](C2)N(C)CC3 | 0.5 mg/kg | 0.18 mg/kg | 1.88 mg/kg |  | 498 nM | 1650 nM |  |  | 
7 | COc1ccc2c(c1O)[C@]13CCN(C)[C@H](C2)[C@]1(O)CCC(=O)C3 | 2.6 mg/kg |  |  | 32.6 nM | 881 nM | 763 nM |  |  | 
